# According to ChEMBL document CHEMBL1268908, “Design, synthesis, radiolabeling, and in vivo evaluation of carbon-11 labeled N-[2-[4-(3-cyanopyridin-2-yl)piperazin-1-yl]ethyl]-3-methoxybenzamide, a potential positron emission tomography tracer for the dopamine D(4) receptors” (J Med Chem, 2010):
# Key:
# [1] = Biodistribution in rhesus monkey entorhinal cortex at 150.3 MBq, iv after 0.75 mins; type: ADME, organism-based, Macaca mulatta; conditions: in vivo, 45 s
# Summary of the method: (§1)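 Single male rhesus monkey anesthetized with ketamine 10 mg/kg im, head fixed. Attenuation correction by 20 min 68Ge-68Ga transmission scan. [11C]-tracer in saline (pH 7.4) given iv, specific radioactivity 2.9 TBq/μmol at injection. Dynamic 3D PET emission scan over 90 min in frames of 0.5 to 5 min. MRI T1 images used to define VOIs. Uptake expressed as […].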
# Striatum [2] = assay: Biodistribution in rhesus monkey striatum at 150.3 MBq, iv after 0.75 mins; type: ADME, organism-based, Macaca mulatta; conditions: in vivo, 45 s
# Striatum [3] = assay: Biodistribution in rhesus monkey striatum at 150.3 MBq, iv after 1.75 mins; type: ADME, organism-based, Macaca mulatta; conditions: in vivo, 105 s
# [4] = Biodistribution in rhesus monkey entorhinal cortex at 150.3 MBq, iv after 2.25 mins; type: ADME, organism-based, Macaca mulatta; conditions: in vivo, 135 s; summary of the method: as §1
# [5] = Biodistribution in rhesus monkey occipital lobe at 150.3 MBq, iv after 2.25 mins; type: ADME, organism-based, Macaca mulatta; conditions: in vivo, 135 s
# Summary of the method: (§2)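 Male rhesus monkey under ketamine 10 mg/kg im, head fixed; 20 min 68Ge-68Ga transmission scan, then 90 min dynamic 3D PET (6×0.5, 7×1, 20×2, 8×5 min frames) after iv [11C]-labelled tracer in saline, specific radioactivity about 2.9 TBq/μmol at injection. Regions defined on T1-weighted MRI; uptake expressed as % injected dose per mL.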
# Hippocampus [6] = assay: Biodistribution in rhesus monkey hippocampus at 150.3 MBq, iv after 3.5 mins; type: ADME, organism-based, Macaca mulatta; conditions: in vivo; summary of the method: as §2
# [7] = Biodistribution in rhesus monkey cerebellum at 150.3 MBq, iv after 3.5 mins; type: ADME, organism-based, Macaca mulatta; conditions: in vivo
# Summary of the method: (§3)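 Male rhesus monkey under ketamine (10 mg/kg im) with head fixation. After a 20 min 68Ge-68Ga transmission scan, the [11C]-labelled tracer in saline (pH 7.4) was injected iv, at 2.9 TBq/μmol specific radioactivity at injection. A dynamic 3D PET scan followed over 90 min (6×0.5, 7×1, 20×2, 8×5 min frames). Regions were defined on T1-weighted 1.5 T MRI, and uptake is given as %ID/mL.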
# [8] = Biodistribution in rhesus monkey cerebellum at 150.3 MBq, iv after 6.5 mins; type: ADME, organism-based, Macaca mulatta; conditions: in vivo; summary of the method: as §3
# Hippocampus [9] = assay: Biodistribution in rhesus monkey hippocampus at 150.3 MBq, iv after 7.5 mins; type: ADME, organism-based, Macaca mulatta; conditions: in vivo, 0.125 h; summary of the method: as §2
# [10] = Biodistribution in rhesus monkey retina at 150.3 MBq, iv after 13 mins; type: ADME, organism-based, Macaca mulatta; conditions: in vivo
# [11] = Biodistribution in rhesus monkey cingulate cortex at 150.3 MBq, iv after 15 mins; type: ADME, organism-based, Macaca mulatta; conditions: in vivo, 0.25 h; summary of the method: as §3
# Hippocampus [12] = assay: Biodistribution in rhesus monkey hippocampus at 150.3 MBq, iv after 19 mins; type: ADME, organism-based, Macaca mulatta; conditions: in vivo; summary of the method: as §1
# Hippocampus [13] = assay: Biodistribution in rhesus monkey hippocampus at 150.3 MBq, iv after 21 mins; type: ADME, organism-based, Macaca mulatta; conditions: in vivo, 0.35 h; summary of the method: as §1
# [14] = Biodistribution in rhesus monkey cingulate cortex at 150.3 MBq, iv after 21 mins; type: ADME, organism-based, Macaca mulatta; conditions: in vivo, 0.35 h; summary of the method: as §3
# Hippocampus [15] = assay: Biodistribution in rhesus monkey hippocampus at 150.3 MBq, iv after 23 mins; type: ADME, organism-based, Macaca mulatta; conditions: in vivo; summary of the method: as §1
# [16] = Biodistribution in rhesus monkey retina at 150.3 MBq, iv after 23 mins; type: ADME, organism-based, Macaca mulatta; conditions: in vivo
# [17] = Biodistribution in rhesus monkey cingulate cortex at 150.3 MBq, iv after 25 mins; type: ADME, organism-based, Macaca mulatta; conditions: in vivo; summary of the method: as §3
# Hippocampus [18] = assay: Biodistribution in rhesus monkey hippocampus at 150.3 MBq, iv after 27 mins; type: ADME, organism-based, Macaca mulatta; conditions: in vivo, 0.45 h; summary of the method: as §1
# [19] = Biodistribution in rhesus monkey cingulate cortex at 150.3 MBq, iv after 27 mins; type: ADME, organism-based, Macaca mulatta; conditions: in vivo, 0.45 h; summary of the method: as §3
# Striatum [20] = assay: Biodistribution in rhesus monkey striatum at 150.3 MBq, iv after 27 mins; type: ADME, organism-based, Macaca mulatta; conditions: in vivo, 0.45 h
# [21] = Biodistribution in rhesus monkey entorhinal cortex at 150.3 MBq, iv after 29 mins; type: ADME, organism-based, Macaca mulatta; conditions: in vivo; summary of the method: as §1
# [22] = Biodistribution in rhesus monkey cerebellum at 150.3 MBq, iv after 29 mins; type: ADME, organism-based, Macaca mulatta; conditions: in vivo; summary of the method: as §3
# [23] = Biodistribution in rhesus monkey retina at 150.3 MBq, iv after 29 mins; type: ADME, organism-based, Macaca mulatta; conditions: in vivo
# Striatum [24] = assay: Biodistribution in rhesus monkey striatum at 150.3 MBq, iv after 31 mins; type: ADME, organism-based, Macaca mulatta; conditions: in vivo
# Hippocampus [25] = assay: Biodistribution in rhesus monkey hippocampus at 150.3 MBq, iv after 33 mins; type: ADME, organism-based, Macaca mulatta; conditions: in vivo, 0.55 h; summary of the method: as §2
# [26] = Biodistribution in rhesus monkey entorhinal cortex at 150.3 MBq, iv after 33 mins; type: ADME, organism-based, Macaca mulatta; conditions: in vivo, 0.55 h; summary of the method: as §1
# [27] = Biodistribution in rhesus monkey retina at 150.3 MBq, iv after 37 mins; type: ADME, organism-based, Macaca mulatta; conditions: in vivo
# Hippocampus [28] = assay: Biodistribution in rhesus monkey hippocampus at 150.3 MBq, iv after 39 mins; type: ADME, organism-based, Macaca mulatta; conditions: in vivo, 0.65 h; summary of the method: as §2
# [29] = Biodistribution in rhesus monkey entorhinal cortex at 150.3 MBq, iv after 39 mins; type: ADME, organism-based, Macaca mulatta; conditions: in vivo, 0.65 h; summary of the method: as §1
# [30] = Biodistribution in rhesus monkey cerebellum at 150.3 MBq, iv after 39 mins; type: ADME, organism-based, Macaca mulatta; conditions: in vivo, 0.65 h; summary of the method: as §3
# [31] = Biodistribution in rhesus monkey cingulate cortex at 150.3 MBq, iv after 41 mins; type: ADME, organism-based, Macaca mulatta; conditions: in vivo; summary of the method: as §3
# [32] = Biodistribution in rhesus monkey entorhinal cortex at 150.3 MBq, iv after 41 mins; type: ADME, organism-based, Macaca mulatta; conditions: in vivo; summary of the method: as §1
# [33] = Biodistribution in rhesus monkey cingulate cortex at 150.3 MBq, iv after 47 mins; type: ADME, organism-based, Macaca mulatta; conditions: in vivo; summary of the method: as §3
# [34] = Biodistribution in rhesus monkey retina at 150.3 MBq, iv after 47 mins; type: ADME, organism-based, Macaca mulatta; conditions: in vivo
# Striatum [35] = assay: Biodistribution in rhesus monkey striatum at 150.3 MBq, iv after 57.5 mins; type: ADME, organism-based, Macaca mulatta; conditions: in vivo
# Hippocampus [36] = assay: Biodistribution in rhesus monkey hippocampus at 150.3 MBq, iv after 62.5 mins; type: ADME, organism-based, Macaca mulatta; conditions: in vivo; summary of the method: as §2
# [37] = Biodistribution in rhesus monkey cerebellum at 150.3 MBq, iv after 62.5 mins; type: ADME, organism-based, Macaca mulatta; conditions: in vivo; summary of the method: as §3
# Hippocampus [38] = assay: Biodistribution in rhesus monkey hippocampus at 150.3 MBq, iv after 67.5 mins; type: ADME, organism-based, Macaca mulatta; conditions: in vivo, 1.125 h; summary of the method: as §2
# [39] = Biodistribution in rhesus monkey occipital lobe at 150.3 MBq, iv after 67.5 mins; type: ADME, organism-based, Macaca mulatta; conditions: in vivo, 1.125 h
# Hippocampus [40] = assay: Biodistribution in rhesus monkey hippocampus at 150.3 MBq, iv after 77.5 mins; type: ADME, organism-based, Macaca mulatta; conditions: in vivo; summary of the method: as §2
# [41] = Biodistribution in rhesus monkey cerebellum at 150.3 MBq, iv after 77.5 mins; type: ADME, organism-based, Macaca mulatta; conditions: in vivo; summary of the method: as §3
# [42] = Biodistribution in rhesus monkey entorhinal cortex at 150.3 MBq, iv after 87.5 mins; type: ADME, organism-based, Macaca mulatta; conditions: in vivo; summary of the method: as §1
# [43] = Biodistribution in rhesus monkey entorhinal cortex at 150.3 MBq, iv after 2.75 mins; type: ADME, organism-based, Macaca mulatta; conditions: in vivo, 165 s; summary of the method: as §1
# Striatum [44] = assay: Biodistribution in rhesus monkey striatum at 150.3 MBq, iv after 2.75 mins; type: ADME, organism-based, Macaca mulatta; conditions: in vivo, 165 s
# [45] = Biodistribution in rhesus monkey occipital lobe at 150.3 MBq, iv after 8.5 mins; type: ADME, organism-based, Macaca mulatta; conditions: in vivo
# [46] = Biodistribution in rhesus monkey occipital lobe at 150.3 MBq, iv after 52.5 mins; type: ADME, organism-based, Macaca mulatta; conditions: in vivo, 0.875 h
# [47] = Biodistribution in rhesus monkey retina at 150.3 MBq, iv after 72.5 mins; type: ADME, organism-based, Macaca mulatta; conditions: in vivo
# [48] = Biodistribution in rhesus monkey cerebellum at 150.3 MBq, iv after 17 mins; conditions: in vivo
compound,measurement,setting,value
[11CH3]Oc1cccc(C(=O)NCCN2CCN(c3ncccc3C#N)CC2)c1,Drug uptake,[1],36.57 kBq/ml
same,Drug uptake,Striatum [2],64.38 kBq/ml
same,Drug uptake,Striatum [3],56.85 kBq/ml
same,Drug uptake,[4],40.15 kBq/ml
same,Drug uptake,[5],44.53 kBq/ml
same,Drug uptake,Hippocampus [6],43.93 kBq/ml
same,Drug uptake,[7],38.562 kBq/ml
same,Drug uptake,[8],31.35 kBq/ml
same,Drug uptake,Hippocampus [9],34.09 kBq/ml
same,Drug uptake,[10],50.22 kBq/ml
same,Drug uptake,[11],20.1 kBq/ml
same,Drug uptake,Hippocampus [12],18.77 kBq/ml
same,Drug uptake,Hippocampus [13],17.71 kBq/ml
same,Drug uptake,[14],17.1 kBq/ml
same,Drug uptake,Hippocampus [15],17.98 kBq/ml
same,Drug uptake,[16],54.68 kBq/ml
same,Drug uptake,[17],16.82 kBq/ml
same,Drug uptake,Hippocampus [18],15.74 kBq/ml
same,Drug uptake,[19],15.6843 kBq/ml
same,Drug uptake,Striatum [20],16.63 kBq/ml
same,Drug uptake,[21],15.05 kBq/ml
same,Drug uptake,[22],14.54 kBq/ml
same,Drug uptake,[23],56.95 kBq/ml
same,Drug uptake,Striatum [24],14.4435 kBq/ml
same,Drug uptake,Hippocampus [25],13.18 kBq/ml
same,Drug uptake,[26],16.29 kBq/ml
same,Drug uptake,[27],57.39 kBq/ml
same,Drug uptake,Hippocampus [28],12.1253 kBq/ml
same,Drug uptake,[29],13.49 kBq/ml
same,Drug uptake,[30],10.98 kBq/ml
same,Drug uptake,[31],10.93 kBq/ml
same,Drug uptake,[32],11.877 kBq/ml
same,Drug uptake,[33],10.29 kBq/ml
same,Drug uptake,[34],57.02 kBq/ml
same,Drug uptake,Striatum [35],9.776 kBq/ml
same,Drug uptake,Hippocampus [36],8.242 kBq/ml
same,Drug uptake,[37],8.418 kBq/ml
same,Drug uptake,Hippocampus [38],8.799 kBq/ml
same,Drug uptake,[39],7.697 kBq/ml
same,Drug uptake,Hippocampus [40],8.119 kBq/ml
same,Drug uptake,[41],8.009 kBq/ml
same,Drug uptake,[42],10.53 kBq/ml
same,Drug uptake,[43],41.01 kBq/ml
same,Drug uptake,Striatum [44],50.12 kBq/ml
same,Drug uptake,[45],25.53 kBq/ml
same,Drug uptake,[46],9.487 kBq/ml
same,Drug uptake,[47],51.43 kBq/ml
same,Drug uptake,[48],18.41 kBq/ml
